Measured values taken from ChEMBL document CHEMBL1123011, “Isoxazoles with antipicornavirus activity” (1985).
Values after ≈ are worked out from the molar mass of the structure shown. Active and inactive are the calls of the source. No cut-off for these calls is given here.

What was measured:
[1] = system: rhinovirus A2; experiment: In vitro anti-picornavirus activity against Rhinovirus type-2; Not Active.; format: functional, organism-based
How it was run: (§1)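 HeLa (Ohio) monolayers (day-old, 90%) were infected at about 80 pfu/well and adsorbed at least 1 h at 33 °C in 2% CO2. After 3 days at 33 °C they were fixed with formaldehyde and stained with crystal violet. MIC was the concentration giving 50% fewer plaques.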

[2] = system: Poliovirus 2; experiment: In vitro for anti-picornavirus activity against Poliovirus type-2; Not Active.; format: functional, organism-based
How it was run: (§2)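 Plaque-reduction assay on day-old HeLa (Ohio) monolayers at 90% confluence, infected with polio-2 at ca. 80 pfu/well. Adsorption was at least 1 h at 37 °C in 2% CO2. Cells were then overlaid in duplicate with drug in M-199/calf serum/agarose (Me2SO stock at 10 mg/mL, twofold dilutions) and held 3 days. Plaques were fixed with formaldehyde, stained with crystal violet and counted. MIC is the concentration giving 50% plaque reduction.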

[3] = Maximum testable level of compound was evaluated; format: functional
How it was run: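 In the HeLa (Ohio) plaque-overlay system, Me2SO-solubilized compound was twofold serially diluted into the agarose overlay. Uninfected cell controls were run alongside and cells were stained with crystal violet after 3 days. The maximum testable level was taken as the concentration below which no cytotoxic effects were seen.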

[4] = system: Poliovirus 2; experiment: Compound tested in vitro for anti-picornavirus activity against Poliovirus type-2; NA=Not Active; format: functional, organism-based; how it was run: as §2
[5] = system: rhinovirus A2; experiment: (§3) In vitro anti-picornavirus activity against Rhinovirus type-2.; format: functional; settings: Rhinovirus A
How it was run: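 HeLa (Ohio) monolayers (day-old, 90%) were infected at about 80 pfu/well and adsorbed at least 1 h at 33 °C in 2% CO2. After 3 days at 33 °C they were fixed with formaldehyde and stained with crystal violet.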

[6] = system: rhinovirus A2; experiment: as §3; format: functional; settings: Rhinovirus A; how it was run: as §1; remark: listed apart in the source
[7] = system: Poliovirus 2; experiment: In vitro anti-picornavirus activity against Poliovirus type-2.; format: functional; settings: Enterovirus C
[8] = system: Poliovirus 2; experiment: Compound tested in vitro for anti-picornavirus activity against Poliovirus type-2; format: functional; settings: Enterovirus C; how it was run: as §2
[9] = system: Poliovirus 2; experiment: Compound tested in vitro for anti-picornavirus activity against Poliovirus type-2; NA=Not Active.; format: functional, organism-based; how it was run: as §2

| Structure (SMILES) | MTL [3] [µg/mL] | MIC [5] [µg/mL] | MIC [6] [µg/mL] | MIC [7] [µg/mL] | further results |
| --- | --- | --- | --- | --- | --- |
| Cc1cc(CCCCCCCOc2ccc(C(N)=O)cc2)on1 | 12.5 |  |  |  | MIC [1]: inactive; MIC [2]: inactive |
| CCc1noc(CC)c1CCCCCCOc1ccc(C(=O)O)cc1 | 3.1 |  |  |  | MIC [1]: inactive; MIC [4]: inactive |
| CCOC(=O)c1cccc(OCCCCCCCc2cc(C)no2)c1 | 12.5 | 1.6 (≈ 4.63 µM) |  |  | MIC [2]: inactive |
| CCc1noc(CC)c1CCCCCCOc1ccc(F)cc1Cl | 12.5 |  | 3.1 (≈ 8.76 µM) |  | MIC [4]: inactive |
| Cc1ccc(OCCCCCCCc2cc(C)no2)c(Cl)c1 | 6.2 | 1.2 (≈ 3.73 µM) |  | 0.8 (≈ 2.49 µM) |  |
| CCc1noc(CC)c1CCCCCCOc1ccccc1F | 6.2 |  | 3.1 (≈ 9.71 µM) |  | MIC [4]: inactive |
| CCOC(=O)c1ccc(OCCCCCCCc2cc(C)no2)cc1 | 2.5 | 0.025 (≈ 0.0724 µM) |  | 0.8 (≈ 2.32 µM) |  |
| CCc1noc(CC)c1CCCCCCOc1ccc(Br)cc1 | 6 |  |  |  | MIC [1]: inactive; MIC [4]: inactive |
| CCOC(=O)c1ccc(OCCCCCCCc2c(CC)noc2CC)cc1 | 12 | 0.05 (≈ 0.129 µM) |  | 0.4 (≈ 1.03 µM) |  |
| CCc1noc(CC)c1CCCCCCOc1ccc(C(=O)OC)cc1Cl | 1.6 |  | 0.4 (≈ 1.02 µM) |  | MIC [8]: 0.61 µg/mL (≈ 1.55 µM) |
| CCOC(=O)c1ccc(OCCCCCCc2c(CC)noc2CC)cc1 | 6.2 |  | 0.1 (≈ 0.268 µM) |  | MIC [8]: 0.5 µg/mL (≈ 1.34 µM) |
| CC(=O)c1ccc(OCCCCCCCc2cc(C)no2)cc1 | 12.5 | 1.6 (≈ 5.07 µM) |  | 0.01 (≈ 0.0317 µM) |  |
| Cc1cc(CCCCCCCOc2ccc(Cl)cc2)on1 | 3.1 | 1.5 (≈ 4.87 µM) |  | 0.3 (≈ 0.975 µM) |  |
| CCc1noc(CC)c1CCCCCCOc1ccc(OC)cc1 | 6.2 |  | 3.1 (≈ 9.35 µM) |  | MIC [4]: inactive |
| CCc1noc(CC)c1CCCCCCOc1ccc(SC)cc1 | 12.5 |  |  |  | MIC [8]: 0.6 µg/mL (≈ 1.73 µM); MIC [1]: inactive |
| CCc1noc(CC)c1CCCCCCOc1c(OC)cccc1OC | 6.2 |  | 3.1 (≈ 8.58 µM) |  | MIC [4]: inactive |
| CCOC(=O)c1ccc(OCCCCc2cc(C)no2)cc1 | 6.2 |  | 3.1 (≈ 10.2 µM) |  | MIC [4]: inactive |
| COc1ccc(OCCCCCCc2cc(C)no2)c(Cl)c1 | 12.5 |  | 0.8 (≈ 2.47 µM) |  | MIC [8]: 0.3 µg/mL (≈ 0.926 µM) |
| Cc1cc(CCCCCCCOc2ccccc2)on1 | 6.2 | 1.2 (≈ 4.39 µM) |  | 1.7 (≈ 6.22 µM) |  |
| CCc1noc(CC)c1CCCCCCOc1ccccc1C(F)(F)F | 6.2 |  | 3.1 (≈ 8.39 µM) |  | MIC [4]: inactive |
| Cc1cc(CCCCCCCOc2ccc(C(=O)NN)cc2)on1 | 12.5 | 0.64 (≈ 1.93 µM) |  |  | MIC [2]: inactive |
| Cc1cc(CCCCCCCOc2ccc(C(C)C)cc2)on1 | 12.5 | 1 (≈ 3.17 µM) |  | 0.04 (≈ 0.127 µM) |  |
| CCC(=O)c1ccc(OCCCCCCCc2cc(C)no2)cc1 | 6.2 | 1.7 (≈ 5.16 µM) |  | 0.4 (≈ 1.21 µM) |  |
| Cc1cc(CCCCCCCOc2ccc(OCc3ccccc3)cc2)on1 | 12.5 |  |  |  | MIC [1]: inactive |

| Structure (SMILES) | MTL [3] [µg/mL] | MIC [5] [µg/mL] | MIC [6] [µg/mL] | MIC [7] [µg/mL] | further results |
| --- | --- | --- | --- | --- | --- |
| CCOC(=O)c1ccc(OCCCCCCCCc2cc(C)no2)cc1 | 12.5 | 0.05 (≈ 0.139 µM) |  |  | MIC [2]: inactive |
| COC(=O)c1ccc(OCCCCCCCc2cc(C)no2)cc1 | 6.2 | 3 (≈ 9.05 µM) |  | 0.4 (≈ 1.21 µM) |  |
| Cc1cc(CCCCCCCOc2ccc(C(=O)N(C)C)cc2)on1 | 3.1 |  |  | 2.5 (≈ 7.26 µM) | MIC [1]: inactive |
| Cc1cc(CCCCCCCOc2ccc(OC(C)C)cc2)on1 | 12.5 | 0.7 (≈ 2.11 µM) |  | 0.1 (≈ 0.302 µM) |  |
| COc1ccc(OCCCCCc2cc(C)no2)c(Cl)c1 | 12.5 |  | 0.4 (≈ 1.29 µM) |  | MIC [8]: 0.2 µg/mL (≈ 0.646 µM) |
| CCc1noc(CC)c1CCCCCCOc1ccc(OC)cc1C(=O)OC | 12 |  |  |  | MIC [8]: 2.9 µg/mL (≈ 7.45 µM); MIC [1]: inactive |
| CCc1noc(CC)c1CCCCCCOc1ccc(OC)cc1C(=O)O | 12.5 |  |  |  | MIC [1]: inactive; MIC [4]: inactive |
| CCc1noc(CC)c1CCCCCCOc1ccc(C(=O)OC)cc1Br | 12.5 |  | 0.4 (≈ 0.912 µM) |  | MIC [8]: 2.2 µg/mL (≈ 5.02 µM) |
| CCOC(=O)c1ccc(OCCCCCc2cc(C)no2)cc1 | 12.5 |  | 0.015 (≈ 0.0473 µM) |  | MIC [8]: 0.6 µg/mL (≈ 1.89 µM) |
| CCOC(=O)c1ccc(OCCCCCCCCc2c(CC)noc2CC)cc1 | 12.5 | 0.4 (≈ 0.996 µM) |  |  | MIC [2]: inactive |
| COc1ccc(OCCCCCCCCc2cc(C)no2)c(Cl)c1 | 12.5 | 0.16 (≈ 0.455 µM) |  | 0.65 (≈ 1.85 µM) |  |
| CCc1noc(CC)c1CCCCCCOc1ccc(O)cc1 | 25 |  |  |  | MIC [1]: inactive; MIC [4]: inactive |
| Cc1cc(CCCCCCCOc2ccc(C(=O)OC(C)(C)C)cc2)on1 | 2.5 | 6.2 (≈ 16.6 µM) |  | 1.2 (≈ 3.21 µM) |  |
| CCc1noc(CC)c1CCCCCCOc1c(Cl)cccc1Cl | 12 |  | 1.6 (≈ 4.32 µM) |  | MIC [8]: 5.9 µg/mL (≈ 15.9 µM) |
| CCc1noc(CC)c1CCCCCCOc1ccc(OC)cc1Cl | 12 |  | 0.8 (≈ 2.19 µM) |  | MIC [9]: inactive |
| CCc1noc(CC)c1CCCCCCOc1ccc(OC)cc1[N+](=O)[O-] | 6 | 0.3 (≈ 0.797 µM) |  | 1.5 (≈ 3.98 µM) |  |
| Cc1cc(CCCCCCCOc2ccc(C(=O)OC(C)C)cc2)on1 | 12.5 | 0.2 (≈ 0.556 µM) |  | 0.9 (≈ 2.5 µM) |  |
| CCOC(=O)c1ccc(OCCCCCCc2cc(C)no2)cc1 | 12.5 |  | 0.01 (≈ 0.0302 µM) |  | MIC [8]: 0.8 µg/mL (≈ 2.41 µM) |
| CCc1noc(CC)c1CCCCCCOc1cccc(I)c1 | 12.5 |  | 6.3 (≈ 14.7 µM) |  | MIC [4]: inactive |
| CCc1noc(CC)c1CCCCCCOc1ccc(OC)cc1Br | 6 |  | 0.4 (≈ 0.975 µM) |  | MIC [4]: inactive |
| COc1ccc(OCCCCCCCc2cc(C)no2)c([N+](=O)[O-])c1 | 3.1 | 0.3 (≈ 0.861 µM) |  | 0.2 (≈ 0.574 µM) |  |
| CCc1noc(CC)c1CCCCCCOc1ccc2c(c1)OCO2 | 6.2 |  |  |  | MIC [1]: inactive; MIC [4]: inactive |
| Cc1cc(CCCCCCCOc2ccc([N+](=O)[O-])cc2)on1 | 1.6 |  |  | 1.5 (≈ 4.71 µM) | MIC [1]: inactive |
| CCCOC(=O)c1ccc(OCCCCCCCc2cc(C)no2)cc1 | 25 | 0.07 (≈ 0.195 µM) |  |  | MIC [2]: inactive |
